Converted amounts (≈) assume the structure as drawn.
Assays:
[1] = system: Staphylococcus aureus; assay: Antibacterial activity against vancomycin-intermediate Staphylococcus aureus VISA3 at 2 times MIC of multidrug-resistant Staphylococcus aureus 3SP/R33 after 18 hrs by serial broth microdilution method; assay type: functional; conditions: VISA3, 18 h
In short: (§1)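 Two-stage broth microdilution MIC in Tryptic Soy Broth, run in triplicate. Phase I used two-fold serial dilutions from DMSO/TSB 1:10 v/v stocks, with ampicillin and vancomycin as controls. The inoculum was 0.5 McFarland, diluted in saline and TSB. […] Phase II diluted a stock at twice the Phase I MIC across 11 columns.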

[2] = system: Staphylococcus aureus; assay: Antibacterial activity against multidrug-resistant Staphylococcus aureus 3SP/R33 after 18 hrs by serial broth microdilution method; assay type: functional; conditions: 3SP/R33, 18 h; in short: as §1

| Compound | MIC [1] [µg/mL] | MIC [2] [µg/mL] |
| --- | --- | --- |
| O=C(N/N=C/c1ccc2c(c1)no[n+]2[O-])c1ccc(Br)cc1 | 18 | 10 (≈ 27.7 µM) |
| O=C(N/N=C/c1ccc2c(c1)no[n+]2[O-])c1ccc(Cl)cc1Cl | 17.7 | 15 (≈ 42.7 µM) |
| O=C(N/N=C/c1ccc2c(c1)no[n+]2[O-])c1ccc(Cl)c(Cl)c1 | 11.8 | 7.5 (≈ 21.4 µM) |
| O=C(N/N=C/c1ccc2c(c1)no[n+]2[O-])c1ccccc1 | 16.2 | 10 (≈ 35.4 µM) |
| O=C(N/N=C/c1ccc2c(c1)no[n+]2[O-])c1ccc([N+](=O)[O-])c(C(F)(F)F)c1 | 11.4 | 7.5 (≈ 19 µM) |
| O=C(N/N=C/c1ccc2c(c1)no[n+]2[O-])c1ccc([N+](=O)[O-])cc1 | 21.9 | 15 (≈ 45.8 µM) |
| O=C(N/N=C/c1ccc2c(c1)no[n+]2[O-])c1ccc(Cl)cc1 | 15.3 | 10 (≈ 31.6 µM) |
| O=C(N/N=C/c1ccc2c(c1)no[n+]2[O-])c1ccc(C(F)(F)F)cc1 | 13.1 | 10 (≈ 28.6 µM) |
